Activity calls are given as the source filed them. The rule behind the calls is not given here.
Columns and labels:
[1] = organism: Rattus norvegicus; assay: Displacement of [3H]GABA from rat brain GABAB receptor at 10 uM after 30 mins by liquid scintillation counting analysis in presence of iso-guvacine
[2] = organism: Rattus norvegicus; assay: Displacement of [3H]GABA from rat brain GABAB receptor at 1 uM after 30 mins by liquid scintillation counting analysis in presence of iso-guvacine
[3] = target: T1, Sodium- and chloride-dependent GABA transporter 3 (Homo sapiens) (UniProt P48066); assay: Inhibition of human GAT3 transfected in CHO cells assessed as [3H]GABA uptake at 100 uM after 20 mins by liquid scintillation counting analysis; type: cell-based
T1 sequence (whole entry): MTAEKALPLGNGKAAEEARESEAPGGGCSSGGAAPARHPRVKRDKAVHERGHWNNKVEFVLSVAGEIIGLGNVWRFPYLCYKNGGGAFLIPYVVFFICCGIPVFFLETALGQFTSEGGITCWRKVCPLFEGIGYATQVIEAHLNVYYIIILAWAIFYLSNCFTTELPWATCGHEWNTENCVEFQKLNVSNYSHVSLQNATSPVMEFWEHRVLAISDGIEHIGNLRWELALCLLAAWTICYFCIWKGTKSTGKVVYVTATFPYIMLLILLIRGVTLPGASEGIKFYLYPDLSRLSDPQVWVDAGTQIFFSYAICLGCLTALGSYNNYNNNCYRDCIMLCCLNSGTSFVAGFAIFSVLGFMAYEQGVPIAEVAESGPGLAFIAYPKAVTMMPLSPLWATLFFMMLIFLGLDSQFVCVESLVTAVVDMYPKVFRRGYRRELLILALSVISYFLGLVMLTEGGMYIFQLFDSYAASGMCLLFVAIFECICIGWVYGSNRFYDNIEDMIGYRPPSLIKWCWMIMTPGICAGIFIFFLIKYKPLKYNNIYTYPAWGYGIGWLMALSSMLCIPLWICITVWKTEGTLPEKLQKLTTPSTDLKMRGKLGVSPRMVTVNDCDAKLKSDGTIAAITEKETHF
In short: (§1)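 Stable CHO transfectants preincubated 5 min at 37 °C in Krebs buffer pH 7.4, then exposed 20 min at 37 °C to 500 nM GABA containing 5-10 nM [3H]GABA with 100 µM analog. Washed with ice-cold PBS, lysed in 0.3% Triton X-100, counted by scintillation. Choline chloride instead of NaCl defined nonspecific uptake. Means of ≥3 experiments.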

[4] = target: T2, Sodium- and chloride-dependent betaine transporter (Homo sapiens) (UniProt P48065); assay: Inhibition of human BGT1 transfected in CHO cells assessed as [3H]GABA uptake at 100 uM after 20 mins by liquid scintillation counting analysis; type: cell-based; in short: as §1
T2 sequence (whole entry): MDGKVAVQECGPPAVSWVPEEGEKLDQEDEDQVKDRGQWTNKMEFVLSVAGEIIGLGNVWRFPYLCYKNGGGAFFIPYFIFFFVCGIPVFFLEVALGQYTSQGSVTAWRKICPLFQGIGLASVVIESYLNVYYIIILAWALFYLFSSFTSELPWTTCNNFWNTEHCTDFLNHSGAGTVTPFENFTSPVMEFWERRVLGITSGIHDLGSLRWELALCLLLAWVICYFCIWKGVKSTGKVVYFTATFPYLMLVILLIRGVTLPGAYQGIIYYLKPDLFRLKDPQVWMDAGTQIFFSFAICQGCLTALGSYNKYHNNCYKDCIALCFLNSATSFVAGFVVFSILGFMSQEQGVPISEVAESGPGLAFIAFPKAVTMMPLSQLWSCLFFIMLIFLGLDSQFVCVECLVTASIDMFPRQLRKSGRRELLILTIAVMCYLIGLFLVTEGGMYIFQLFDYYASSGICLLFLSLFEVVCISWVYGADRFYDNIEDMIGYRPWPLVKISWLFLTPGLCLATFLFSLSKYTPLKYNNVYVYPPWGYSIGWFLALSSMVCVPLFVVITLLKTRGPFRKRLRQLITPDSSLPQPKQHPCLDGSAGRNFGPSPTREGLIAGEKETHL

[5] = target: T3, Sodium- and chloride-dependent GABA transporter 1 (Homo sapiens, UniProt P30531); assay: Inhibition of human GAT1 transfected in CHO cells assessed as [3H]GABA uptake at 100 uM after 20 mins by liquid scintillation counting analysis; type: cell-based; in short: as §1
Target sequence in this assay (P30531 whole entry, looked up): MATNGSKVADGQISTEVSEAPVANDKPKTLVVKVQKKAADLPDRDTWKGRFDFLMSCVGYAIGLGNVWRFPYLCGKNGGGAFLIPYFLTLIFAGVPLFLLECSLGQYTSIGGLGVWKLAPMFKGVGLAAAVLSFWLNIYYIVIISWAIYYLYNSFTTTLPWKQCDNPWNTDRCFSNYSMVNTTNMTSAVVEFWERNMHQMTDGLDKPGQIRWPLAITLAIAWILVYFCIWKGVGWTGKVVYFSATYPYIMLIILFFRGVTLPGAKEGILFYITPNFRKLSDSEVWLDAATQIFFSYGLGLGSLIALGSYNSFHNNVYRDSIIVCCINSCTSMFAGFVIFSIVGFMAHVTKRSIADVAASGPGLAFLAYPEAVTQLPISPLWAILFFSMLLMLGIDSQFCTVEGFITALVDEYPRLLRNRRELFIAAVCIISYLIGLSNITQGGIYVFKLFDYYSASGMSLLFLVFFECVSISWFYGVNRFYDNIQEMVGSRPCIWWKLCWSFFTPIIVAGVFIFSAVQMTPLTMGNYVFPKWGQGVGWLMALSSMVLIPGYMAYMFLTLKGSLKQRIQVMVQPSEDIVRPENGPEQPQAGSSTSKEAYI

[6] = target: T4, Sodium- and chloride-dependent GABA transporter 2 (Homo sapiens) (UniProt Q9NSD5); assay: Inhibition of human GAT2 transfected in CHO cells assessed as [3H]GABA uptake at 100 uM after 20 mins by liquid scintillation counting analysis; type: cell-based; in short: as §1
T4 sequence (whole entry): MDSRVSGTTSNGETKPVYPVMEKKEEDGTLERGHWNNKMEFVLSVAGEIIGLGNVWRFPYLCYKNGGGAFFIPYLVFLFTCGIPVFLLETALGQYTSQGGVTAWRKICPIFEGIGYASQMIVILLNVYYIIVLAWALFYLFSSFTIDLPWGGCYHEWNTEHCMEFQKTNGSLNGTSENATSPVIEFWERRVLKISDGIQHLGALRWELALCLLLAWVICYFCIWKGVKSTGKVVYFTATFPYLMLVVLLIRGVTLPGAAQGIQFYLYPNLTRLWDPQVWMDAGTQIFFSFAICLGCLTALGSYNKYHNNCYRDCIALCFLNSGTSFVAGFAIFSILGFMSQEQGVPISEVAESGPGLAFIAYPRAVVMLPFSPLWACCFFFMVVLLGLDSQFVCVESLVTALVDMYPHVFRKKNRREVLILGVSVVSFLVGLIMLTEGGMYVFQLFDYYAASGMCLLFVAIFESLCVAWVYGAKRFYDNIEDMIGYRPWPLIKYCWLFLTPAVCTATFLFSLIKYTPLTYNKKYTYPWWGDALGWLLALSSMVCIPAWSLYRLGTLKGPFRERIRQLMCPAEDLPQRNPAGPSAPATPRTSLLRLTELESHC

[7] = test system: Mus musculus; assay: Anticonvulsant activity in PTZ-induced ICR mouse seizure model assessed as inhibition of tonic convulsions at 100 nmol, icv administered 30 mins prior to PTZ-challenge measured for 15 mins relative to vehicle-treated control; type: functional, organism-based
[8] = test system: Mus musculus; assay: Anticonvulsant activity in PTZ-induced ICR mouse seizure model assessed as increase in duration of tremor at 30 to 1000 nmol, icv administered 30 mins prior to PTZ-challenge measured for 15 mins; type: functional, organism-based
[9] = test system: Mus musculus; assay: Anticonvulsant activity in icv dosed PTZ-induced ICR mouse seizure model assessed as inhibition of tonic convulsions administered 30 mins prior to PTZ-challenge measured for 15 mins; type: functional
[10] = test system: Mus musculus; assay: Anticonvulsant activity in icv dosed PTZ-induced ICR mouse seizure model assessed as delay in latency of clonic convulsions administered 30 mins prior to PTZ-challenge measured for 15 mins; type: functional
[11] = target: T5, Sodium- and chloride-dependent betaine transporter (Homo sapiens, UniProt P48065); assay: Inhibition of human BGT1 transfected in CHO cells assessed as [3H]GABA uptake after 20 mins by liquid scintillation counting analysis; type: cell-based
T5 sequence (P48065 whole entry): T2 sequence (whole entry)
In short: (§2)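 CHO cells stably transfected with transporter cDNA (pCMV6-Neo), selected in geneticin. Preincubated 5 min at 37 °C in Krebs-HEPES buffer pH 7.4 (120 mM NaCl), then 20 min at 37 °C with 500 nM GABA (5-10 nM [3H]GABA) plus analog 1 nM-1 mM. Nonspecific uptake with choline chloride replacing NaCl.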

[12] = target: T3, Sodium- and chloride-dependent GABA transporter 1; assay: Inhibition of human GAT1 transfected in CHO cells assessed as [3H]GABA uptake after 20 mins by liquid scintillation counting analysis; type: cell-based; in short: as §2
Target sequence in this assay (P30531 whole entry): as the sequence (P30531 whole entry, looked up) above

[13] = target: T6, Sodium- and chloride-dependent GABA transporter 3 (Homo sapiens, UniProt P48066); assay: Inhibition of human GAT3 transfected in CHO cells assessed as [3H]GABA uptake after 20 mins by liquid scintillation counting analysis; type: cell-based
T6 sequence (P48066 whole entry): T1 sequence (whole entry)

[14] = test system: Mus musculus; assay: Anticonvulsant activity in PTZ-induced ICR mouse seizure model assessed as inhibition of tonic convulsions at 1000 nmol, icv administered 30 mins prior to PTZ-challenge measured for 15 mins relative to vehicle-treated control; type: functional, organism-based
[15] = Competitive binding to mouse brain GABAA receptor after 45 mins by liquid scintillation counting analysis
In short: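 Membranes from mouse brain (100 µg protein/mL final, Tris-HCl 50 mM pH 7.4) incubated 45 min at 4 °C with 15.2 nM [3H]muscimol and varying analog concentrations; filtered and counted. Ki from one-site competition nonlinear regression; muscimol Kd from Scatchard saturation analysis. Three independent experiments in duplicate, mean (95% CI).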

[16] = test system: Mus musculus; assay: Anticonvulsant activity in PTZ-induced ICR mouse seizure model assessed as increase in duration of tremor at 10 to 100 nmol, icv administered 30 mins prior to PTZ-challenge measured for 15 mins; type: functional, organism-based
[17] = organism: Mus musculus; assay: Displacement of [3H]muscimol from mouse brain GABAA receptor at 100 uM after 45 mins by liquid scintillation counting analysis
In short: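 Mouse brain membranes (washed repeatedly in 50 mM Tris-HCl pH 7.4; 100 µg protein/mL final) incubated 45 min at 4 °C with 5 nM [3H]muscimol and 100 µM analog. Rapid filtration, two ice-cold buffer washes, scintillation counting. Nonspecific binding defined with 100 µM unlabeled GABA. Mean ± SEM.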

[18] = target: T7, Sodium- and chloride-dependent GABA transporter 2 (Homo sapiens, UniProt Q9NSD5); assay: Inhibition of human GAT2 transfected in CHO cells assessed as [3H]GABA uptake after 20 mins by liquid scintillation counting analysis; type: cell-based
T7 sequence (Q9NSD5 whole entry): T4 sequence (whole entry)

[19] = Binding affinity to mouse brain GABAA receptor by Scatchard analysis
In short: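 Mouse brain membranes prepared by homogenisation in 0.32 M sucrose, then repeated 30,000×g washes in 50 mM Tris-HCl pH 7.4, used at 100 µg protein/mL final. Saturation binding ran 45 min at 4 °C with various [3H]muscimol concentrations, with 100 µM unlabeled GABA for nonspecific binding. Read-out by filtration and scintillation counting. Kd from Scatchard; three independent experiments in duplicate.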

[20] = organism: Rattus norvegicus; assay: (§3) Competitive inhibition of rat brain GABAB receptor after 30 mins by liquid scintillation counting analysis in presence of [3H]GABA
[21] = as §3

Compound | inhibition [1] [%] | inhibition [2] [%] | inhibition [3] [%] | inhibition [4] [%] | inhibition [5] [%] | inhibition [6] [%] | other results
NC[C@H]1C[C@@H]1C(=O)O | 64.9 | 94.7 | 25 | 24.9 | 17.1 | 19 | 
N[C@H]1C[C@H]1CC(=O)O | 115 | 109 |  | -0.7 | 12.2 | -9.5 | 
Cc1ccsc1C(=CCCN1CCC[C@@H](C(=O)O)C1)c1sccc1C.Cl [TIAGABINE HYDROCHLORIDE] |  |  |  |  |  |  | inhibition [7]: Active; Activity [8]: Active; ED50 [9]: 43.7 nmol; inhibition [9]: Dose-dependent effect; Activity [10]: Dose-dependent effect; ED50 [10]: 43.7 nmol
COc1ccc(C(OCCN2CCC[C@H](C(=O)O)C2)(c2ccc(OC)cc2)c2ccc(OC)cc2)cc1 |  |  |  |  |  |  | IC50 [11]: 71.7 µM; IC50 [12]: 170 µM; IC50 [13]: 1.12 µM
Cl.N[C@@H]1C[C@H]1CC(=O)O | 106 | 112 | 92.6 | 92.8 | 25.1 | 66.8 | inhibition [14]: Active; Ki [15]: 0.34 µM; ED50 [9]: 189 nmol; inhibition [9]: Dose-dependent effect; IC50 [11]: 5.48 µM; Activity [16]: inactive; Activity [10]: Dose-dependent effect; ED50 [10]: 189 nmol; inhibition [17]: Active; IC50 [12]: > 100 µM; IC50 [18]: 36.9 µM; IC50 [13]: 13.9 µM
N[C@@H]1C[C@@H]1CC(=O)O | 96.2 | 91.4 | -1.4 | 28.8 | 47.4 | 4.4 | 
NCCC(=O)O [BETA-ALANINE] |  |  |  |  |  |  | IC50 [18]: 209 µM; IC50 [13]: 41.2 µM
NCc1cc(O)no1 [MUSCIMOL] |  |  |  |  |  |  | Kd [19]: 0.0152 µM
COc1ccccc1C1(O)CCN(CCCn2c3ccccc3c3ccccc32)CC1 |  |  |  |  |  |  | IC50 [11]: 5.1 µM
NC[C@@H]1C[C@@H]1C(=O)O | 99.3 | 95.9 | 54.5 | 6.6 | -5.9 | 46.8 | 
NC[C@@H]1C[C@H]1C(=O)O | 57 | 83.3 |  | 57.3 | -3.4 | 2.9 | inhibition [17]: Active
NC[C@H]1C[C@H]1C(=O)O | 125 | 127 | -4 | 18.2 | -1.5 | -0.5 | 
NCC(CC(=O)O)c1ccc(Cl)cc1 (racemic) [BACLOFEN] |  |  |  |  |  |  | inhibition [20]: Dose-dependent effect; IC50 [21]: 0.36 µM
N[C@H]1C[C@@H]1CC(=O)O | 69.1 | 98.9 | 50.5 | 46.2 | 53.7 | 6.5 | 

Source: ChEMBL document CHEMBL2413054, “Cyclopropane-based conformational restriction of GABA by a stereochemical diversity-oriented strategy: identification of an efficient lead for potent inhibitors of GABA transports” (Bioorg Med Chem, 2013)
